According to ChEMBL document CHEMBL1139875, “Discovery of 4-aminobutyric acid derivatives possessing anticonvulsant and antinociceptive activities: a hybrid pharmacophore approach” (2007):
Calls of active or inactive are those of the source. The calls are words filed in the database; no cut-off is given here.

How the values were obtained:
[1] = system: Mus musculus; test: Anticonvulsant activity in Swiss Albino mouse at 300 mg/kg, ip after 0.5 hr by MES test; assay type: functional, organism-based; set-up: dose 300 mg/kg
Method in brief: (§1)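 Mice (Swiss, 20-25 g) given i.p. doses of 30, 100 and 300 mg/kg under ADD program protocols, three per group, examined at 0.5 and 4 h in MES, scPTZ, scSTY or scPIC seizure tests. Value is the minimum dose protecting half or more of the mice.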

[2] = system: Mus musculus; test: Anticonvulsant activity in Swiss Albino mouse at 300 mg/kg, ip after 4 hrs by MES test; assay type: functional, organism-based; set-up: dose 300 mg/kg; method in brief: as §1
[3] = system: Mus musculus; test: Anticonvulsant activity in Swiss Albino mouse at 300 mg/kg, ip after 0.5 hr by scPTZ test; assay type: functional, organism-based; set-up: dose 300 mg/kg; method in brief: as §1
[4] = system: Mus musculus; test: Anticonvulsant activity in Swiss Albino mouse at 300 mg/kg, ip after 0.5 hr by scSTY test; assay type: functional, organism-based; set-up: dose 300 mg/kg; method in brief: as §1
[5] = system: Mus musculus; test: Anticonvulsant activity in Swiss Albino mouse at 300 mg/kg, ip after 4 hrs by scSTY test; assay type: functional, organism-based; set-up: dose 300 mg/kg; method in brief: as §1
[6] = system: Mus musculus; test: Anticonvulsant activity in Swiss Albino mouse at 100 mg/kg, ip after 4 hrs by scPIC test; assay type: functional, organism-based; set-up: dose 100 mg/kg; method in brief: as §1
[7] = system: Mus musculus; test: Neurotoxicity in Swiss Albino mouse at 300 mg/kg, ip after 0.5 hr by rotarod test; assay type: functional, organism-based; set-up: dose 300 mg/kg
Method in brief: (§2)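 Swiss mice (20-25 g) are trained on an accelerating rotorod (10 rpm, 3.2 cm rod), then injected i.p. at 30, 100 or 300 mg/kg, with three per group. Neurotoxicity means failure to keep equilibrium for at least 1 min in each of three trials, checked at 0.5 and 4 h. The value reported is the minimum dose affecting half or more of the mice.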

[8] = system: Mus musculus; test: Neurotoxicity in Swiss Albino mouse at 300 mg/kg, ip after 4 hrs by rotarod test; assay type: functional, organism-based; set-up: dose 300 mg/kg; method in brief: as §2
[9] = system: Mus musculus; test: Analgesic activity in Swiss Albino mouse assessed as number of acetic acid-induced writhing per 30 min after 100 mg/kg, ip; assay type: functional; settings: route intraperitoneal
Method in brief: (§3)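 Mice in groups of six dosed i.p. at 100 mg/kg, controls receiving 30% v/v PEG 400 in water. Writhing induced by i.p. 0.1 mL of 3% v/v acetic acid 1 h after drug. Writhes (abdominal stretch with at least one hind limb extended) counted over 30 min; % inhibition calculated. Mean ± SEM, Student's t test.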

[10] = system: Mus musculus; test: Analgesic activity in Swiss Albino mouse assessed as inhibition of acetic acid-induced writhing responses at 100 mg/kg, ip; assay type: functional; settings: route intraperitoneal; method in brief: as §3
[11] = system: Rattus norvegicus; test: Effect on spontaneous pain in Sprague-Dawley rat CCI model assessed as duration of paw withdrawal at 100 mg/kg, ip after 0.5 hr; assay type: functional; settings: route intraperitoneal
Method in brief: (§4)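 CCI rats (n = 4) dosed 100 mg/kg i.p. (vehicle 30% v/v PEG 400 in water). After 10 min acclimatization in a cage 5 cm above ground, cumulative time the ipsilateral paw was held off the floor over 5 min recorded, excluding locomotion lifts. Mean ± SEM; ANOVA/Bonferroni versus predrug.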

[12] = system: Rattus norvegicus; test: Effect on spontaneous pain in Sprague-Dawley rat CCI model assessed as duration of paw withdrawal at 100 mg/kg, ip after 1 hr; assay type: functional; settings: route intraperitoneal; method in brief: as §4
[13] = system: Rattus norvegicus; test: Effect on spontaneous pain in Sprague-Dawley rat CCI model assessed as duration of paw withdrawal at 100 mg/kg, ip after 1.5 hrs; assay type: functional; settings: route intraperitoneal
Method in brief: (§5)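 Unilateral CCI of sciatic nerve (Bennett and Xie) in Sprague-Dawley rats under i.p. pentobarbital sodium (65 mg/kg). Spontaneous pain is scored over 5 min after 10 min acclimatization, as cumulative time the ipsilateral paw is held off the floor. Paw lifts from locomotion or repositioning are excluded. Drug is given at 100 mg/kg i.p. with 30% v/v PEG 400 vehicle. Mean ± SEM, n = 4, compared with predrug by ANOVA/Bonferroni.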

[14] = system: Rattus norvegicus; test: Effect on spontaneous pain in Sprague-Dawley rat CCI model assessed as duration of paw withdrawal at 100 mg/kg, ip after 2 hrs; assay type: functional; settings: route intraperitoneal; method in brief: as §5
[15] = system: Rattus norvegicus; test: Anti-cold allodynia effect in Sprague-Dawley rat CCI model assessed as duration of paw withdrawal 100 mg/kg, ip after 2 hr; assay type: functional; settings: route intraperitoneal
Method in brief: (§6)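 CCI by sciatic nerve ligation under pentobarbital (65 mg/kg i.p.). Rats tested at baseline and 9 days post-surgery; those with allodynia dosed i.p. 100 mg/kg, vehicle 30% v/v PEG 400 in water. Acetone (100-200 µL) misted on midplantar affected paw; withdrawal duration recorded, three samples averaged, at least 3 min apart; n = 4.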

[16] = system: Rattus norvegicus; test: Anti-cold allodynia effect in Sprague-Dawley rat CCI model assessed as duration of paw withdrawal 100 mg/kg, ip after 2.5 hr; assay type: functional; settings: route intraperitoneal; method in brief: as §6
[17] = system: Rattus norvegicus; test: Effect on spontaneous pain in Sprague-Dawley rat CCI model assessed as duration of paw withdrawal at 100 mg/kg, ip after 2.5 hrs; assay type: functional; settings: route intraperitoneal; method in brief: as §5
[18] = system: Rattus norvegicus; test: Effect on spontaneous pain in Sprague-Dawley rat SNL model assessed as duration of paw withdrawal at 100 mg/kg, ip after 0.5 hr; assay type: functional; settings: route intraperitoneal
Method in brief: (§7)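 Rats underwent left L5 spinal nerve ligation (Kim and Chung) under i.p. pentobarbital (65 mg/kg). Spontaneous pain is recorded for 5 min after 10 min acclimatization, as cumulative duration the ipsilateral paw is lifted, excluding locomotor lifts. Dosing is 100 mg/kg i.p. in 30% v/v PEG 400/water, with testing at 0.5–2.5 h. Four rats, mean ± SEM versus predrug, one-way ANOVA with Bonferroni.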

[19] = system: Rattus norvegicus; test: Effect on spontaneous pain in Sprague-Dawley rat SNL model assessed as duration of paw withdrawal at 100 mg/kg, ip after 1 hr; assay type: functional; settings: route intraperitoneal; method in brief: as §7
[20] = system: Rattus norvegicus; test: Effect on spontaneous pain in Sprague-Dawley rat SNL model assessed as duration of paw withdrawal at 100 mg/kg, ip after 1.5 hrs; assay type: functional; settings: route intraperitoneal; method in brief: as §7
[21] = system: Rattus norvegicus; test: Effect on spontaneous pain in Sprague-Dawley rat SNL model assessed as duration of paw withdrawal at 100 mg/kg, ip after 2 hrs; assay type: functional; settings: route intraperitoneal; method in brief: as §7
[22] = system: Rattus norvegicus; test: Effect on spontaneous pain in Sprague-Dawley rat SNL model assessed as duration of paw withdrawal at 100 mg/kg, ip after 2.5 hrs; assay type: functional; settings: route intraperitoneal; method in brief: as §7
[23] = species: Rattus norvegicus; test: Anti-dynamic allodynic effect in Sprague-Dawley rat CCI model assessed as latency to paw withdrawal after 0.5 hr; assay type: functional
Method in brief: (§8)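 Rats with sciatic nerve chronic constriction injury (pentobarbital 65 mg/kg i.p. anaesthesia), baseline and day 9 testing, then drug per randomization table. After 10 min acclimatization, affected plantar surface stroked mildly with a cotton-bud; paw lift recorded. n = 4; retested 0.5-2.5 h post-dose.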

[24] = species: Rattus norvegicus; test: Anti-dynamic allodynic effect in Sprague-Dawley rat CCI model assessed as latency to paw withdrawal after 1 hr; assay type: functional; method in brief: as §8
[25] = species: Rattus norvegicus; test: Anti-dynamic allodynic effect in Sprague-Dawley rat CCI model assessed as latency to paw withdrawal after 1.5 hr; assay type: functional; method in brief: as §8
[26] = species: Rattus norvegicus; test: Anti-dynamic allodynic effect in Sprague-Dawley rat CCI model assessed as latency to paw withdrawal after 2 hr; assay type: functional; method in brief: as §8
[27] = species: Rattus norvegicus; test: Anti-dynamic allodynic effect in Sprague-Dawley rat CCI model assessed as latency to paw withdrawal after 2.5 hr; assay type: functional; method in brief: as §8
[28] = system: Rattus norvegicus; test: Anti-cold allodynia effect in Sprague-Dawley rat CCI model assessed as duration of paw withdrawal at 100 mg/kg, ip after 0.5 hr; assay type: functional; settings: route intraperitoneal; method in brief: as §6
[29] = system: Rattus norvegicus; test: Anti-cold allodynia effect in Sprague-Dawley rat CCI model assessed as duration of paw withdrawal 100 mg/kg, ip after 1 hr; assay type: functional; settings: route intraperitoneal; method in brief: as §6
[30] = system: Rattus norvegicus; test: Anti-cold allodynia effect in Sprague-Dawley rat CCI model assessed as duration of paw withdrawal 100 mg/kg, ip after 1.5 hr; assay type: functional; settings: route intraperitoneal; method in brief: as §6
[31] = system: Mus musculus; test: Anticonvulsant activity in Swiss Albino mouse at 300 mg/kg, ip after 0.5 hr by scPIC test; assay type: functional, organism-based; set-up: dose 300 mg/kg; method in brief: as §1
[32] = system: Mus musculus; test: Anticonvulsant activity in Swiss Albino mouse at 300 mg/kg, ip after 4 hrs by scPIC test; assay type: functional, organism-based; set-up: dose 300 mg/kg; method in brief: as §1

| Compound | Activity [1] | Activity [2] | Activity [3] | Activity [4] | Activity [5] | Activity [7] | Activity [8] | Activity [9] | inhibition in vivo at 100 mg/kg [10] | Activity [15] | Activity [16] | Activity [28] | Activity [29] | Activity [30] | further results |
| --- | --- | --- | --- | --- | --- | --- | --- | --- | --- | --- | --- | --- | --- | --- | --- |
| O=C(O)CCCNC(=O)NN=C(Cc1ccccc1)Cc1ccccc1 | inactive | inactive | inactive | Active | Active | inactive | inactive | 10.3 | 94% | 9.1 s | 8.3 s | 24.6 s | 11.6 s | 10.4 s | Activity [6]: Active; Activity [11]: 9.2 s; Activity [12]: 9.7 s; Activity [13]: 1.3 s; Activity [14]: 3.2 s; Activity [17]: 8.5 s; Activity [18]: 22.2 s; Activity [19]: 7.9 s; Activity [20]: 8.9 s; Activity [21]: 11.8 s; Activity [22]: 7.4 s; Activity [23]: 12 s; Activity [24]: 13.5 s; Activity [25]: 10.9 s; Activity [26]: 10.9 s; Activity [27]: 10.3 s |
| O=C(O)CCCNC(=O)N/N=C/c1cccc([N+](=O)[O-])c1 | inactive | inactive | Active | inactive | inactive | inactive | inactive | 17.7 | 90% | 39.5 s | 13.7 s | 46.3 s | 56.9 s | 44.5 s | Activity [31]: Active; Activity [32]: Active |
